HCV core dimer: inhibitors of HCV core protein dimerization, primary screen, biochemical, TR-FRET, high-throughput. TR-FRET GST/Flag-core106 dimerization, 1536-well. inhibition, % at 5 µM. actives 0.33% (n = 300,000);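 active = inhibition above the mean of all tested compounds plus 3 SD, set per screening campaign, cut at about 45% in these data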
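assay system = GST-tagged and Flag-tagged HCV core protein residues 1-106 | controls = unlabelled core106 and no-GST-core106 wells | incubation = compound-protein-antibody incubation 4 h at 22.5 °C | probe or stimulus = Eu donor and XL665 acceptor anti-tag antibodies | read-out = % inhibition based on acceptor/donor emission ratio | signal = TR-FRET 671 and 617 nm emission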
NadD block: inhibitors of S. aureus NadD, primary screen, biochemical, colorimetric, uHTS. Nicotinate-nucleotide adenylyltransferase NadD (Staphylococcus aureus N315). purified NadD enzyme, colorimetric absorbance read-out. inhibition, % at 20 µM. actives 0.78% (n = 360,000). AID 602399, 2012; in the data active = inhibition above about 26%
VIM-2 inh: VIM-2 metallo-beta-lactamase inhibitors, primary screen, biochemical, epi-absorbance readout, Pseudomonas aeruginosa enzyme. actives 0.89% (n = 290,000). inhibition, % at 5.6 µM. purified VIM-2, nitrocefin hydrolysis, epi-absorbance fluorescence;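 active = inhibition above the mean of all tested compounds plus 3 SD, cutoff set per screening run, cut at about 7.5% in these data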;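 also: red hydrolysis product quenches plate fluorescence so inhibitors raise well fluorescence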
IMP-1 inhibitor: IMP-1 metallo-beta-lactamase inhibitors, primary screen, biochemical, epi-absorbance readout, Pseudomonas aeruginosa enzyme; purified IMP-1, nitrocefin hydrolysis, epi-absorbance fluorescence; inhibition, % at 5.6 µM; actives 0.45% (n = 290,000);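 active = inhibition above the mean plus 3 SD of all compounds in the same screening run, cut at about 4.5% in these data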
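Test system: recombinant IMP-1 enzyme, purified / Medium: HEPES buffer pH 7.1 with ZnSO4 and Brij 35 / Doses: single dose, 5.6 µM / Times: 25 °C, 15 min preincubation, 25 min reaction / Detection: Epi-absorbance via hydrolysed-nitrocefin quenching of white-plate fluorescence, 480/530 nm, EDTA stop / Evaluation: percent inhibition from optical density relative to buffer-blank wells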
NadD conf: inhibitors of S. aureus NadD, confirmation, biochemical, colorimetric, single concentration | AID 624309, 2012 | actives 13% (n = 2,000) | shares compounds with NadD block | inhibition, % at 20 µM | purified S. aureus NadD, colorimetric enzyme assay; in the data active = inhibition mostly above about 42%, no sharp cut-off; inactive = mostly below about 42%
Each line names hits and unclear results; the compound was inactive in the other large screens (follow-up assays come after a bar, where shown). Most compounds without a hit are left out; they make up all but 1.9% or so of the library.

C[C@H]1CN([C@@H](C)CO)C(=O)c2cc(C#Cc3cccnc3)cnc2O[C@H]1CN(C)Cc1ccc(F)cc1	NadD block 39 (no result: HCV core dimer, VIM-2 inh, IMP-1 inhibitor) | NadD conf inactive
O=[N+]([O-])c1ccc(Nc2nc(NC3CCCCC3)nc(N3CCCC3)n2)cc1	NadD block 38.9 | NadD conf inactive
N#CC/C(N)=N/Nc1nc2ccccc2nc1Cc1ccccc1	NadD block 34.2 | NadD conf inactive
CNc1ccc(Br)cc(C(=O)/C=C/c2ccc3c(c2)OCO3)c1=O	HCV core dimer 56, NadD block 40, IMP-1 inhibitor 9.2 | NadD conf inactive
COc1ccc(S(=O)(=O)N2CC(C)N(C(=O)N(C)C)C2C)cc1 (stereo not drawn)	none
O=C(CSc1nc2ccccc2c(=O)[nH]1)Nc1ccc(C(=O)O)cc1	none
CC(C)NC(=O)c1cc(-c2ccc(Br)cc2)on1	none
O=C(O)c1cccc2c1C(=O)c1ccc(-c3ccc(F)cc3OCc3ccccc3)cc1S2(=O)=O	none (no result: HCV core dimer, VIM-2 inh, IMP-1 inhibitor)
Cc1cc(CNC(=O)c2cccc3c2C(=O)c2ccc(-c4ccc(F)cc4OCc4ccccc4)cc2S3(=O)=O)c(C(F)(F)F)o1	NadD block 51.9 (no result: HCV core dimer, VIM-2 inh, IMP-1 inhibitor) | NadD conf inactive
CCc1cccc2cc3c(N)c(C(=O)Nc4ccc(S(=O)(=O)N5CCCC5)cc4)sc3nc12	NadD block 44.1 | NadD conf inactive
COc1ccc(-c2cc(C(=O)Nc3sc4c(c3C#N)CCCC4)c3ccccc3n2)cc1	NadD block 36 | NadD conf inactive
Cc1nn(C)c(C)c1N1C(=O)c2cccc3c(Br)ccc(c23)C1=O	none
Cc1cccc(S(=O)(=O)c2c(N)n(/N=C/c3ccco3)c3nc4ccccc4nc23)c1	NadD block 41 | NadD conf inactive
O=c1[nH]c(C2CCCN(S(=O)(=O)c3cccc(Cl)c3)C2)nc2c1nnn2Cc1ccc2c(c1)OCCO2 (stereo not drawn)	NadD block 58.3 | NadD conf 57.3
O=[N+]([O-])c1cccc(SSc2cccc([N+](=O)[O-])c2)c1	NadD block 44 (no result: HCV core dimer, VIM-2 inh, IMP-1 inhibitor) | NadD conf 58
O=C(O)CN1CCNCCN(CC(=O)O)CCNCC1	none (no result: HCV core dimer, VIM-2 inh, IMP-1 inhibitor)
O=C(N/N=C/C=C\c1ccco1)c1ccccn1	none
COc1ccc2c(Cl)c(C(=O)OCC(=O)c3ccc4c(c3)NC(=O)CO4)sc2c1Cl	NadD block 40.3 (no result: HCV core dimer) | NadD conf inactive
O=C(Nc1ccc(S(=O)(=O)N2CCOCC2)cc1)c1ccc(Cl)c([N+](=O)[O-])c1	none (no result: HCV core dimer, VIM-2 inh, IMP-1 inhibitor)
N/C(=N\c1nc(CSc2ccc(Cl)cc2)cc(=O)[nH]1)Nc1cccc2ccccc12	NadD block 26.6 | NadD conf inactive
O=C1c2ccc(-c3ccc(F)cc3OCc3ccccc3)cc2S(=O)(=O)c2cccc(C(=O)N3CCN(c4ncc(Cl)cc4Cl)CC3)c21	NadD block 60.6 (no result: HCV core dimer, VIM-2 inh, IMP-1 inhibitor) | NadD conf inactive
Cc1ccc(C)c(N2CCN(C(=O)c3ccc4nc(-c5ccco5)c(-c5ccco5)nc4c3)CC2)c1	NadD block 64 | NadD conf inactive
C=C(C)[C@@H]1CC[C@]2(C(=O)O)CC[C@]3(C)C(CCC4[C@@]5(C)CC[C@H](O)C(C)(C)C5CC[C@]43C)C12 (stereo partly drawn)	none
O=C(c1ccc(Cl)c(S(=O)(=O)Nc2ccccc2C(=O)N2CCc3ccccc3C2)c1)N1CCc2ccccc2C1	NadD block 46.9 | NadD conf inactive
NS(=O)(=O)c1ccc(NC(=O)/C=C/c2cn(-c3ccccc3)nc2-c2cccc(Cl)c2)cc1	NadD block 41 | NadD conf inactive
COc1ccc(-c2c(C#Cc3ccsc3)c3cc(-c4cccc5[nH]ccc45)ccc3n2C)cc1	none (no result: HCV core dimer, VIM-2 inh, IMP-1 inhibitor)
Cc1cc(NCCCCCCCNc2cc(C)nc3cc([N+](=O)[O-])ccc23)c2ccc([N+](=O)[O-])cc2n1	NadD block 66 (no result: HCV core dimer, VIM-2 inh, IMP-1 inhibitor) | NadD conf 65
CNC(=O)COc1ncnc2sccc12	none (no result: HCV core dimer)
C#CCOCCOCCOCCNc1nc(N2CCN(C(=O)[C@H](CCCCN)n3cc(CCCC)nn3)CC2)nc(N2CCN(C(=O)[C@H](CCCCN)n3cc(CCC(=O)O)nn3)CC2)n1	none (no result: VIM-2 inh, IMP-1 inhibitor)
CCCN(CCC)S(=O)(=O)c1ccc(C(=O)Nc2nnc(-c3cc(OC)cc(OC)c3)o2)cc1	NadD block 58 | NadD conf inactive
COc1ccccc1-c1cc(C(=O)Nc2sc3c(c2C#N)CCC(C)C3)c2ccccc2n1 (stereo not drawn)	HCV core dimer 47, NadD block 54 | NadD conf inactive
N#CCn1c(Cc2ccccc2)nc2ccccc2c1=O	none (no result: HCV core dimer)
COc1ccccc1NC(=O)CSc1nccn1Cc1ccccc1	none
COCCOC(=O)c1c(C)oc2ccc(NS(=O)(=O)c3cccs3)cc12	none
COCCNc1nc(NCc2ccc(C(C)C)cc2)c2sccc2n1	none (no result: HCV core dimer, VIM-2 inh, IMP-1 inhibitor)
CC1(NC(=O)CCNC(=O)c2ccc(C(C)(C)C)cc2)CCS(=O)(=O)C1 (stereo not drawn)	none (no result: HCV core dimer, VIM-2 inh, IMP-1 inhibitor)
O=c1c2ccccc2c(/C=N/c2nnc(Cc3ccccc3)s2)c(O)n1-c1ccc(Cl)cn1	NadD block 47.8 | NadD conf inactive
COc1ccccc1CNC(=O)C1CCCN(S(=O)(=O)c2ccc3c(c2)C(C)(C)C(=O)N3C)C1 (stereo not drawn)	none
C/C(=N\NC(N)=S)C1=CCC2C3CC[C@H]4CC(O)CC[C@]4(C)C3CC[C@]12C (stereo partly drawn)	NadD block 36.4 | NadD conf inactive
Cn1cc(S(=O)(=O)N2CCc3ccccc32)cc1C(=O)NC(C)(C)C	none
O=C(Nc1nnc(C2CC2)s1)c1ccc(Cl)c(S(=O)(=O)N2CCc3ccccc3C2)c1	NadD block 33.0 | NadD conf inactive
O=C(Nc1nnc(-c2ccc3c(c2)OCCO3)o1)c1ccc(Cc2ccccc2)cc1	NadD block 48.3 | NadD conf inactive
CC(=O)c1cccc(NC(=O)Nc2ccccc2)c1	none
O=C(/C=C/c1cn(-c2ccccc2)nc1-c1ccccc1)Nc1ccc(C(=O)O)cc1	none
CCOc1ccc(C(=O)Nc2cccc(-c3cc4ccccc4oc3=O)c2)cc1[N+](=O)[O-]	NadD block 36.5 | NadD conf inactive
CCc1ccc(NC(=O)C(C)OC(=O)c2cc(=O)[nH]c3ccc(S(=O)(=O)Nc4ccc(F)cc4)cc23)cc1 (stereo not drawn)	NadD block 34 | NadD conf inactive
CCCNC(=O)c1ccc(N2CCC3(CC2)CC(c2cccc(Br)c2)=NO3)c(NC(=O)c2ccc(Cl)c([N+](=O)[O-])c2)c1	NadD block 30.5 (no result: VIM-2 inh, IMP-1 inhibitor) | NadD conf inactive
CCOC(=O)/C=c1\s/c(=C\c2ccccc2C)c(=O)n1CC(=O)NCc1ccc2c(c1)OCO2	none
CC1CCCN(C(=O)C2CC(=O)N(c3ccc(Cl)cc3)C2)C1 (stereo not drawn)	none
Cc1ccc(-c2nnc(CCC(=O)NCC3C4CC5CC(C4)CC3C5)o2)s1 (stereo not drawn)	none
Cc1cccc(N2CCN(C(=O)c3cccc(S(=O)(=O)N4CCCCC4)c3)CC2)c1C	none (no result: HCV core dimer, VIM-2 inh, IMP-1 inhibitor)
NNC(=O)CSc1c(-c2ccccc2)c2cc(Cl)ccc2[nH]c1=O	none (no result: HCV core dimer)
O=C(CC1(O)C(=O)N(Cc2cccc3ccccc23)c2ccccc21)c1cccnc1 (stereo not drawn)	none
COC(=O)CSCC(=O)Nc1nnc(-c2cccc(C)c2)s1	none
COc1ccc(NC(=O)C2CCCN(CCCc3ccccc3)C2)cc1OCC(C)C (stereo not drawn)	none
